From PMC7442708 (SLAS discovery : advancing life sciences R & D, 2020)

Assays:
[1] = tested on: patient-derived xenograft models; conditions: cited from earlier work
[2] = tested on: HES1 and HEY1; conditions: cited from earlier work
[3] = tested on: Notch-dependent transcription; assay: dual luciferase reporter assay; assay type: cell-based; conditions: TK-Renilla luciferase control reporter (Table S1)
[4] = tested on: Notch target genes HEY1 and HES1; assay: RT-qPCR of endogenous gene expression in NICD-transfected HEK293T cells; assay type: cell-based; conditions: 2.5 μM, 24 hours; normalized to beta actin
Outline: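 Total RNA extracted with TRIzol; cDNA reverse-transcribed from 1 μg RNA. Transcripts quantified by SYBR-based real-time PCR, normalized to beta-actin, and analyzed by the ΔΔCt method.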

[5] = biological target: RBPJ occupancy (RBPJ-DNA interactions in cells) (Homo sapiens, UniProt Q06330); assay: anti-RBPJ ChIP-qPCR in NICD-transfected HEK293T cells; assay type: cell-based; conditions: 2.5 μM, 24 hours
Sequence of RBPJ occupancy (RBPJ-DNA interactions in cells) (Homo sapiens, UniProt Q06330) (Q06330 whole entry): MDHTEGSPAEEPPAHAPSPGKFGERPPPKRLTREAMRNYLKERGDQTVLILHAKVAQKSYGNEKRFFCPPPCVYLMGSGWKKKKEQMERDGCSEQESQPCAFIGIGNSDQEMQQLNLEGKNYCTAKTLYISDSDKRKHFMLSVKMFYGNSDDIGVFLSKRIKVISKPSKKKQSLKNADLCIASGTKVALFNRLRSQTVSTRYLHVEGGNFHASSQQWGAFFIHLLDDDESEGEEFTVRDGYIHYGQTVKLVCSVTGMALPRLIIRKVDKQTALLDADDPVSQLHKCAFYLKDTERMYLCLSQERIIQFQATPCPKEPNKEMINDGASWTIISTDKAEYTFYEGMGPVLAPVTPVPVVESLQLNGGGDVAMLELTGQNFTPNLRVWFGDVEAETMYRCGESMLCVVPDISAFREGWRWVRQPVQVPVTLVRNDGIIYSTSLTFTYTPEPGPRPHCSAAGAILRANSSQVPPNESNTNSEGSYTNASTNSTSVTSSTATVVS
Outline: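 HEK293T cells (DMEM, 10% FBS) co-transfected with Flag-NICD and 4xRBPJ-firefly luciferase. About 4 million cells were fixed and sonicated on ice (12 cycles, 30 s on/90 s off, 40% amplitude). ChIP used polyclonal anti-RBPJ (FC31, 1:100) with protein A-agarose. SYBR green qPCR; mean ± SEM, N = 3.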

[6] = biological target: RBPJ occupancy (RBPJ-DNA interactions in cells) (Mus musculus, UniProt P31266); assay: anti-RBPJ ChIP-qPCR in F9 cells; assay type: cell-based, murine; conditions: 2.5 μM, 24 hours
Sequence of RBPJ occupancy (RBPJ-DNA interactions in cells) (Mus musculus, UniProt P31266) (P31266 whole entry): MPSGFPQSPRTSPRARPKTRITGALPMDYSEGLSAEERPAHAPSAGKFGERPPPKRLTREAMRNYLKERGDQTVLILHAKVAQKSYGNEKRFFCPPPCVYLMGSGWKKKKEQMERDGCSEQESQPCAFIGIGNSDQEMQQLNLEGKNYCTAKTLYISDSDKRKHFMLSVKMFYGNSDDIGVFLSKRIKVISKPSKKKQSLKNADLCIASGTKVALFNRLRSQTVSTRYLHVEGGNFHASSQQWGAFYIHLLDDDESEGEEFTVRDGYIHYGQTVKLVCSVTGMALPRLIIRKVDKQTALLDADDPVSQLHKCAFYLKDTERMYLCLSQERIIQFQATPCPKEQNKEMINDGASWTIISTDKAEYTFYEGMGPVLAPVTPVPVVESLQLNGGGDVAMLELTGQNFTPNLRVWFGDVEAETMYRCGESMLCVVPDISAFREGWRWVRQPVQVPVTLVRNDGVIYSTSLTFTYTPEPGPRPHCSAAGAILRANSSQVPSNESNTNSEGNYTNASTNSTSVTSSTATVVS
Outline: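 Murine F9 cells, grown in DMEM with 10% FBS, exposed to 2.5 µM test compound for 24 h. About 4 million cells fixed; chromatin sonicated on ice for 12 cycles (30 s on/90 s off, 40% amplitude). ChIP with polyclonal anti-RBPJ (1:100) and protein A-agarose in 500 μL. Enriched DNA quantified by SYBR green real-time PCR; Actin B serves as negative region. Mean ± SEM, N = 3.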

[7] = tested on: JURKAT cells; assay: cell proliferation, cellular ATP; assay type: cell-based; conditions: 36 hours; compared to CCRF-CEM, DND-41 and CUTLL1
Outline: (§1)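 T-ALL cell lines exposed to test compound for 36 h; MOLT-4 grown in RPMI 1640 with 15% FBS. Cellular ATP measured by CellTiter-Glo luminescence as an index of metabolically active cells. Proliferation expressed relative to DMSO control; mean ± SEM, N = 3.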

[8] = tested on: MOLT4 cells; assay: cell proliferation, cellular ATP; assay type: cell-based; conditions: 36 hours
Outline: as §1

[9] = tested on: DND-41 cells; assay: cell proliferation, cellular ATP; assay type: cell-based; conditions: 36 hours
Outline: (§2)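 Cells kept in RPMI 1640 with 15% FBS (CCRF-CEM, DND-41) and exposed to test compound for 36 h. Cellular ATP was measured by CellTiter-Glo luminescence as an index of metabolically active cells. Proliferation is expressed relative to DMSO control; mean ± SEM, N = 3.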

[10] = tested on: CUTLL1 cells; assay: cell proliferation, cellular ATP; assay type: cell-based; conditions: 36 hours
[11] = tested on: CCRF-CEM cells; assay: cell proliferation, cellular ATP; assay type: cell-based; conditions: 36 hours
Outline: as §2

[12] = tested on: TALL-1 cells; assay: cell proliferation, cellular ATP; assay type: cell-based; conditions: 96 hours; compared to JURKAT
Outline: (§3)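 HPB-ALL and TALL-1 cells (DSMZ), grown in RPMI 1640 with 15% FBS. Exposed to varying amounts of test compound for 96 h, a longer exposure chosen because these lines divide more slowly. Metabolically active cells measured as cellular ATP by CellTiter-Glo luminescence. Proliferation expressed relative to DMSO control; mean ± SEM, N = 3.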

[13] = tested on: HPB-ALL cells; assay: cell proliferation, cellular ATP; assay type: cell-based; conditions: 96 hours; compared to JURKAT
Outline: as §3

[14] = tested on: KOPT-K1 cells; conditions: compared to JURKAT; cited from earlier work
[15] = site occupied in part through CTCF

SMILES: CCOC(=O)COc1ccc(/C=C2\SC(=S)NC2=O)cc1OC [IMR-1]
- tumor growth [1]: impairs tumor growth

SMILES: C[C@H](NC(=O)Cc1cc(F)cc(F)c1)C(=O)N[C@H](C(=O)OC(C)(C)C)c1ccccc1 [DAPT]
- expression of the classic Notch targets HES1 and HEY1 [2]: decreases the expression

SMILES: CC(=O)OC[C@H]1O[C@@H]([S-])[C@H](OC(C)=O)[C@@H](OC(C)=O)[C@@H]1OC(C)=O.CCP(CC)CC.[Au+] [auranofin, Auranofin]
- transcription from the TK promoter [3]: decreases transcription from the TK promoter
- expression of HES1 [4]: significantly decreased
- expression of HEY1 [4]: significantly decreased
- expression of Notch-independent TCERG1 [4]: remained unchanged
- RBPJ occupancy at the endogenous HES1 promoter [5]: decreased RBPJ occupancy at these sites significantly
- RBPJ occupancy at the endogenous HEY1 promoter [5]: decreased RBPJ occupancy at these sites significantly
- RBPJ occupancy at the HES1 promoter ([6]; direct RBPJ binding site): decreased RBPJ occupancy
- RBPJ occupancy at the ZFP334 promoter ([6]; direct RBPJ binding site): decreased RBPJ occupancy
- RBPJ occupancy at NANOG [6, 15]: not effectively disrupted
- RBPJ occupancy at NAPRT1 [6, 15]: not effectively disrupted
- sensitivity of proliferation (cellular ATP) [7]: most resistant
- sensitivity of proliferation (cellular ATP) [8]: more sensitive to auranofin than JURKAT
- sensitivity of proliferation (cellular ATP) [9]: significantly more sensitive to auranofin than JURKAT
- sensitivity of proliferation (cellular ATP) [10]: significantly more sensitive to auranofin than JURKAT
- sensitivity of proliferation (cellular ATP) [11]: significantly more sensitive to auranofin than MOLT-4
- proliferation (cellular ATP) [12]: decreased the proliferation
- proliferation (cellular ATP) [13]: decreased the proliferation

SMILES: Cn1nccc1-c1ccc(C(N)=O)c(Oc2ccccc2F)c1 [RIN1]
- expression of the classic Notch targets HES1 and HEY1 [2]: increases the expression
- sensitivity of Notch-addicted KOPT-K1 cells [14]: as sensitive to RIN1 than Notch-independent JURKAT cells
